For assay [1], the target named is Tyrosine-protein kinase Lck (Homo sapiens) (UniProt P06239). Description: Inhibition of Lck at 10 uM by HTRF assay relative to control. The gist of the method: (§1)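 HTRF kinase assay, one panel of kinases. Inhibitor stock 50 µM in 100% DMSO; tested at 10 µM. ATP and substrate at final levels near Km. Final buffer: 50 mM Hepes/NaOH pH 7.4, 40 µM Na3VO4, 0.005% Tween-20, 1 mM DTT, MnCl2 or MgCl2 at kinase-dependent levels. Started by adding ATP/substrate. Reaction run at room temperature, time varied by kinase. Detection mix in 50 mM Hepes pH 7.4, 0.1% BSA, 150 mM KF, incubated ≥1 h at room temperature. Activity expressed as % of uninhibited control; n=2.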
(TR-FRET usually uses a lanthanide donor and a delayed reading to cut background.)

Assay [2] concerns the target Proto-oncogene tyrosine-protein kinase Src (Homo sapiens) (UniProt P12931). Put plainly: Inhibition of Src at 10 uM by HTRF assay relative to control. The gist of the method: as §1
In assay [3] the target is Tyrosine-protein kinase Fes/Fps (Homo sapiens) (UniProt P07332). Description: Inhibition of FES at 10 uM by HTRF assay relative to control. An outline of the steps:
as §1

Assay [4] deals with Tyrosine-protein kinase ABL1 (Homo sapiens) (UniProt P00519). Description: Inhibition of Abl at 10 uM by HTRF assay relative to control. The gist of the method:
as §1

For assay [5], the target named is Cyclin-dependent kinase 2 (Homo sapiens) (UniProt P24941). Description: Inhibition of CDK2 at 10 uM by HTRF assay relative to control. The gist of the method: as §1
Assay [6] has as its target Ribosomal protein S6 kinase beta-1 (Homo sapiens) (UniProt P23443). Description: Inhibition of p70S6K at 10 uM by HTRF assay relative to control. The gist of the method: as §1
Assay [7] is described as follows: Inhibition of IRK at 10 uM by HTRF assay relative to control. The gist of the method:
as §1

The target in assay [8] is Protein-tyrosine kinase 6 (Homo sapiens) (UniProt Q13882). Put plainly: Inhibition of Brk at 10 uM by HTRF assay relative to control. The gist of the method: as §1
Assay [9] addresses Serine/threonine-protein kinase Chk2 (Homo sapiens) (UniProt O96017). Put plainly: Inhibition of CHK2 at 10 uM by HTRF assay relative to control. The gist of the method:
as §1

Assay [10] can be described thus: Inhibition of PKA at 10 uM by HTRF assay relative to control. The gist of the method:
as §1

Assay [11] has as its target High affinity nerve growth factor receptor (Homo sapiens) (UniProt P04629). Put plainly: Inhibition of TrkA at 10 uM by HTRF assay relative to control. The gist of the method:
as §1

Assay [12] has as its target T1, Serine/threonine-protein kinase Chk1 (Homo sapiens) (UniProt O14757).
T1 sequence (whole entry): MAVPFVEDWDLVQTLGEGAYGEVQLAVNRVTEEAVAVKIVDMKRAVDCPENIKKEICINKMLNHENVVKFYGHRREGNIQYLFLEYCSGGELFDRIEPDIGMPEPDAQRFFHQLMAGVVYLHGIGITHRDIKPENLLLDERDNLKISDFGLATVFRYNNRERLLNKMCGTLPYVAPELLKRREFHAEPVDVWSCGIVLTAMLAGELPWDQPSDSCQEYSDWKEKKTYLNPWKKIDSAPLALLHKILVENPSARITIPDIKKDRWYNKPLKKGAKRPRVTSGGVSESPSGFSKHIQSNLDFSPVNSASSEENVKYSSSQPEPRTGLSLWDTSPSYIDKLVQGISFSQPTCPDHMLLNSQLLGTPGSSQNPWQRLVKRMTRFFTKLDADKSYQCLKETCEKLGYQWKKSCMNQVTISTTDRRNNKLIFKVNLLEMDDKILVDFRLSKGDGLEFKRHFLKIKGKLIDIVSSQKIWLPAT
Description: Inhibition of CHK1 at 10 uM by HTRF assay relative to control. The gist of the method: as §1

Assay [13] addresses Mitogen-activated protein kinase 8 (Homo sapiens) (UniProt P45983). Description: Inhibition of JNK1 at 10 uM by HTRF assay relative to control. An outline of the steps:
as §1

For assay [14], the target named is Insulin-like growth factor 1 receptor (Homo sapiens) (UniProt P08069). Description: Inhibition of IGF1R at 10 uM by HTRF assay relative to control. The gist of the method: as §1
The target of assay [15] is RAC-alpha serine/threonine-protein kinase (Homo sapiens) (UniProt P31749). Put plainly: Inhibition of AKT1/PKBalpha at 10 uM by HTRF assay relative to control. An outline of the steps:
as §1

In assay [16] the target is Mitogen-activated protein kinase 1 (Homo sapiens) (UniProt P28482). Description: Inhibition of ERK2 at 10 uM by HTRF assay relative to control. The gist of the method: as §1
Assay [17] addresses Cyclin-dependent kinase 1 (Homo sapiens) (UniProt P06493). Description: Inhibition of CDK1 at 10 uM by HTRF assay relative to control. The gist of the method: as §1
The target of assay [18] is Rho-associated protein kinase 2 (Homo sapiens) (UniProt O75116). Put plainly: Inhibition of ROCK2 at 10 uM by HTRF assay relative to control. The gist of the method: as §1
Assay [19] deals with T2, Mitogen-activated protein kinase 12 (Homo sapiens) (UniProt P53778).
T2 sequence (whole entry): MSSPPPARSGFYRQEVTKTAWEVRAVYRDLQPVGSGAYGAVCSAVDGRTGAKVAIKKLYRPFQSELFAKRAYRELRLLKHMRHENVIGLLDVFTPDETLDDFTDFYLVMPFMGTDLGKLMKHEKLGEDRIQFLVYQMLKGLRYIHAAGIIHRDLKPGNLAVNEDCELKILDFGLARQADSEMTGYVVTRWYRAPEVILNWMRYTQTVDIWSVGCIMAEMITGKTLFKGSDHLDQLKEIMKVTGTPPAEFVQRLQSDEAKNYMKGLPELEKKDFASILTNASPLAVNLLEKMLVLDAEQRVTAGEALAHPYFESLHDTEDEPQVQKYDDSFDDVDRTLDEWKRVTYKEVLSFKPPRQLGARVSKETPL
Put plainly: Inhibition of p38-gamma at 10 uM by HTRF assay relative to control. An outline of the steps:
as §1

The target of assay [20] is Tyrosine-protein kinase Lyn (Homo sapiens) (UniProt P07948). Put plainly: Inhibition of Lyn at 10 uM by HTRF assay relative to control. An outline of the steps: as §1
Sequence of Tyrosine-protein kinase Lyn (Homo sapiens) (P07948 2-512 limits assumed): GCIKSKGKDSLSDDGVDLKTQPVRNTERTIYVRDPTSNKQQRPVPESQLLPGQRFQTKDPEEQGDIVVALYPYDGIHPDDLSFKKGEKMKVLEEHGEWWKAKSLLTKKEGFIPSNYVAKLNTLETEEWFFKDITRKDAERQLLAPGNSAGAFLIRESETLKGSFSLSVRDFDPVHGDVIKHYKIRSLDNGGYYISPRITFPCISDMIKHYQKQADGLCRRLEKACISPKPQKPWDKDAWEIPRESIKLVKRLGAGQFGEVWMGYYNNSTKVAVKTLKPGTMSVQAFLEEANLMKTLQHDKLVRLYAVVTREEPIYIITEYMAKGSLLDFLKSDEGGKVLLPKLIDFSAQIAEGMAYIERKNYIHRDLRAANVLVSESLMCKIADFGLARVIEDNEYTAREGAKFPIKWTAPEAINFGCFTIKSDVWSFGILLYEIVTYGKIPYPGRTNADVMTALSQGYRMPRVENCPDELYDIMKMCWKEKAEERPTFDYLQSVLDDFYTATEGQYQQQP

Sequence of Tyrosine-protein kinase Lck (Homo sapiens) (P06239 2-509 limits assumed): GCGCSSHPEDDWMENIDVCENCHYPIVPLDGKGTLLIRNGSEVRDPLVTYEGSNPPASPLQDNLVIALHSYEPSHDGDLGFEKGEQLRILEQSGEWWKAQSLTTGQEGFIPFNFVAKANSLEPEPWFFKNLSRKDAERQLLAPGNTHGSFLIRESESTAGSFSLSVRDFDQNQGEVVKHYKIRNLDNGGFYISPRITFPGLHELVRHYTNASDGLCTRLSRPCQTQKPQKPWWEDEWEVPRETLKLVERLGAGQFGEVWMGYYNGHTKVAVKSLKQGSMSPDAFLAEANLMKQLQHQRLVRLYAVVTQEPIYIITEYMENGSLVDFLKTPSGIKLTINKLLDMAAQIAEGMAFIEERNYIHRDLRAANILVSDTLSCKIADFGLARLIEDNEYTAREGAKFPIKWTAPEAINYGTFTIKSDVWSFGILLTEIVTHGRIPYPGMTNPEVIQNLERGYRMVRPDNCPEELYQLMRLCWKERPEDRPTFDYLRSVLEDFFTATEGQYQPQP
Sequence of Tyrosine-protein kinase Fes/Fps (Homo sapiens) (P07332 whole entry): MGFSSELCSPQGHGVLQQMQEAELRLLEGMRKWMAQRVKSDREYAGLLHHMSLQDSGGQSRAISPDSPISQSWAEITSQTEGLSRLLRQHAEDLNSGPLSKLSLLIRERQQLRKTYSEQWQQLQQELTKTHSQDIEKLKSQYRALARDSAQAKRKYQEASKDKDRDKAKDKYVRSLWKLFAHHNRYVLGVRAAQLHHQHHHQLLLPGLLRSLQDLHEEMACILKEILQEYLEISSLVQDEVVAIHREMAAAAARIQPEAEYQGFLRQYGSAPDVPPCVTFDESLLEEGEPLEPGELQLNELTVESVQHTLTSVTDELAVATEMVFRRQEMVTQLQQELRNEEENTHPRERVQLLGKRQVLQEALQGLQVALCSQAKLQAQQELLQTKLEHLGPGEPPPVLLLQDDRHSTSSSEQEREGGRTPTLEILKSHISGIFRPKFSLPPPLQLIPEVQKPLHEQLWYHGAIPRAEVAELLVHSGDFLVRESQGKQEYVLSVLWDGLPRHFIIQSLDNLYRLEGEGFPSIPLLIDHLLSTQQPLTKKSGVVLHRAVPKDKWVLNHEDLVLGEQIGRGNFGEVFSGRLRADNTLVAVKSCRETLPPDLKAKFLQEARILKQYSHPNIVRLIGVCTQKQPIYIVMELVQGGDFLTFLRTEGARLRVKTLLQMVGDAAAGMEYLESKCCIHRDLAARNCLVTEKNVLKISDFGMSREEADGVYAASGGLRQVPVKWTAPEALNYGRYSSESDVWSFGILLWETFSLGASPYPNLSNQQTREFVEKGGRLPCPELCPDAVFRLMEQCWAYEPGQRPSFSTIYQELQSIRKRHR
Sequence of High affinity nerve growth factor receptor (Homo sapiens) (P04629 33-796 limits assumed): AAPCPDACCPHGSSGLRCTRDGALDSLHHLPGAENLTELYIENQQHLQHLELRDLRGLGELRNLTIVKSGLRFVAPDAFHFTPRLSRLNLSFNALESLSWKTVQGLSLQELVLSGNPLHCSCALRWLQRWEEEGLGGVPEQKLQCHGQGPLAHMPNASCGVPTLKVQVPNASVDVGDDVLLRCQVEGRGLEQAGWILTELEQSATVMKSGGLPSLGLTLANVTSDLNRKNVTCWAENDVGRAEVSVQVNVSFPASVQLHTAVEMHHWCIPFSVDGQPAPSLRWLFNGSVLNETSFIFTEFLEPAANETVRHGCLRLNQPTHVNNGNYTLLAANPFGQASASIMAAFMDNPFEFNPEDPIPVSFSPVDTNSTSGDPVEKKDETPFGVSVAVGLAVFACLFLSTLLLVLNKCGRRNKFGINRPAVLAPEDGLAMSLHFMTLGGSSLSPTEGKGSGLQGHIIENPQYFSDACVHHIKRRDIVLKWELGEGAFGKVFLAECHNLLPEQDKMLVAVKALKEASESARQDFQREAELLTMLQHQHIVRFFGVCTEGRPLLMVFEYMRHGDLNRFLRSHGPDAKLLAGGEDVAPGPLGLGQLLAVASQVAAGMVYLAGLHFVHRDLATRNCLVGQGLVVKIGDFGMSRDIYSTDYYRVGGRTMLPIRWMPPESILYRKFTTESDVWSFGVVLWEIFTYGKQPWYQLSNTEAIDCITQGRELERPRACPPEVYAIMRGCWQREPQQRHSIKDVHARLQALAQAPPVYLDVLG
Sequence of Serine/threonine-protein kinase Chk2 (Homo sapiens) (O96017 whole entry): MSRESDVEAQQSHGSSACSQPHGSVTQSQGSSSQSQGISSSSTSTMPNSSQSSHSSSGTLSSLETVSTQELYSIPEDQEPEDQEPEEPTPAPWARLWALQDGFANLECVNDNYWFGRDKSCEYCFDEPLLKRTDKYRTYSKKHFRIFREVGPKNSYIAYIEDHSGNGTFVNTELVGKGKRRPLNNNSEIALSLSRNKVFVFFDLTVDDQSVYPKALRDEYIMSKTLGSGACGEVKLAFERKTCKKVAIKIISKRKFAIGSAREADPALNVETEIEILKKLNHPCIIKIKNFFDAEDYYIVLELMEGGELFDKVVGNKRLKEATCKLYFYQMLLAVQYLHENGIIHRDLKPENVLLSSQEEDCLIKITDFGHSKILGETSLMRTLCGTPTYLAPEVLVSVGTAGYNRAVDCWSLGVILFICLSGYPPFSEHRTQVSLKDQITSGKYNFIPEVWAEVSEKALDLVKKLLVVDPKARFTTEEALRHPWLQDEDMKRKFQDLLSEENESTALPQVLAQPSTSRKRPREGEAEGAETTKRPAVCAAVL
Sequence of Ribosomal protein S6 kinase beta-1 (Homo sapiens) (P23443 whole entry, looked up): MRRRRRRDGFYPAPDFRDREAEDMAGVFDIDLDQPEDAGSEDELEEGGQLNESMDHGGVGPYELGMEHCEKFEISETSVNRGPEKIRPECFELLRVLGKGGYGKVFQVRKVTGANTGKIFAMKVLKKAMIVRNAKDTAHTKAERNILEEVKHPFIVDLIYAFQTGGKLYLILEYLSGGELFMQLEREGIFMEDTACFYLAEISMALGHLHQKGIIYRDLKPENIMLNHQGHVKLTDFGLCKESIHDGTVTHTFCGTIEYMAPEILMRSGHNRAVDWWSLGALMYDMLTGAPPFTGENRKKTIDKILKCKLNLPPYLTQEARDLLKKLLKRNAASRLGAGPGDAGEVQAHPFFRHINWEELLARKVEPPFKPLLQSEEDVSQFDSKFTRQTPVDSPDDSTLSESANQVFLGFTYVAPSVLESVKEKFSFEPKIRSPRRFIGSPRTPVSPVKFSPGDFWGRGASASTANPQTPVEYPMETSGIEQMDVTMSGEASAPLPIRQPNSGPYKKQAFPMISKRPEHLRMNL
Sequence of Proto-oncogene tyrosine-protein kinase Src (Homo sapiens) (P12931 2-536 limits assumed): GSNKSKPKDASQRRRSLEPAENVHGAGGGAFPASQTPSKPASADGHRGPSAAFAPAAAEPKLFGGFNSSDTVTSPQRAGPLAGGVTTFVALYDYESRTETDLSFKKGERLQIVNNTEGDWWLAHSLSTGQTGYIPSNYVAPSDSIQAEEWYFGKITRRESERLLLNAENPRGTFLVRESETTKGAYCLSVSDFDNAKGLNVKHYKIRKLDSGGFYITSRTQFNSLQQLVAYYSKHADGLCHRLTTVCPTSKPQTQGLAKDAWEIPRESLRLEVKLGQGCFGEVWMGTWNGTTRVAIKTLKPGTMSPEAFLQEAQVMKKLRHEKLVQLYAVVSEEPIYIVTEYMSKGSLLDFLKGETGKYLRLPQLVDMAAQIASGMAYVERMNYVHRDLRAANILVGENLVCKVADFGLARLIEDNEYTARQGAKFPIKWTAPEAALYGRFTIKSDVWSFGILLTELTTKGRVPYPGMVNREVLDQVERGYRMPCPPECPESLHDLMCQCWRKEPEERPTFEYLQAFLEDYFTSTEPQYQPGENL
Sequence of RAC-alpha serine/threonine-protein kinase (Homo sapiens) (P31749 whole entry): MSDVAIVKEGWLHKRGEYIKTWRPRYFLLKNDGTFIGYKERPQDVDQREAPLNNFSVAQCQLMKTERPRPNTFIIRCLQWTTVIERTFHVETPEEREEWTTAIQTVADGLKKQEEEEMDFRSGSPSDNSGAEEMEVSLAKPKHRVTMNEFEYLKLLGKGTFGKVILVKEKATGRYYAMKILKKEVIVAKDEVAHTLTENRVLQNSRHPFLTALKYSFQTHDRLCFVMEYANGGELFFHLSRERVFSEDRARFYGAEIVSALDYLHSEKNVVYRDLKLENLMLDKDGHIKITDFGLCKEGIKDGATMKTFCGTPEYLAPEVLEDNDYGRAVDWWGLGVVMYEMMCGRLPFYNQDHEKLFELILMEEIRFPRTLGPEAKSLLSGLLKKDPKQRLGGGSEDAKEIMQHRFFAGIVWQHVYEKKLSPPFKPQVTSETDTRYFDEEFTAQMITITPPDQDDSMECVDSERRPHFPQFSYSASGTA
Sequence of Cyclin-dependent kinase 1 (Homo sapiens) (P06493 whole entry, looked up): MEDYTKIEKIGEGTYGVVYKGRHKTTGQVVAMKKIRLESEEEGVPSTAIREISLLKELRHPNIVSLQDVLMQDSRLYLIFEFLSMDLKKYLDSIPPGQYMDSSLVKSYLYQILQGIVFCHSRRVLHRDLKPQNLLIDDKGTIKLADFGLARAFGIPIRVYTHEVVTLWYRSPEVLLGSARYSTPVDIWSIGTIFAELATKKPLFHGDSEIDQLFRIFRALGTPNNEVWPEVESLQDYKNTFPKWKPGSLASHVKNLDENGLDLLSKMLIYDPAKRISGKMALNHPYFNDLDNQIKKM

The term inhibition denotes how much of the control response was suppressed. Consider `Nc1nc(Nc2ccc3ncsc3c2)cc(N2CCC[C@H]2C(=O)N[C@@H](CO)c2ccccc2)n1`, for which the inhibition in [1] was found to be 0%; in assay [2], 0%; in assay [3] it was 3%; in [4] it was 0%; in assay [5], 1%; in assay [6], 5%. For the same molecule, the inhibition came out at 1% in assay [7]; 4% in assay [8]; 2% in assay [9]; 1% in [10]; 9% in assay [11]; 2% in assay [12]. Moreover, the inhibition was 0% in assay [13]; 7% in assay [14]; 0% in assay [15]; 0% in assay [16]; 0% in [17]; 2% in [18]. For the same molecule, the inhibition was determined as 1% in assay [19] and 0% in [20].

Take `Cc1cccc(Nc2nccc(Nc3cccc(C(=O)NCc4ccc(N(C)C)cc4)c3)n2)c1`: the inhibition in [1] was 0%; in [2] it was 8%; in [3], 10%; in assay [4] it was 11%; in assay [5], 1%; in assay [6], 9%. The inhibition in assay [7] was found to be 0%; in [8], 33%; in assay [9], 0%; in [10], 0%; in assay [11] it was 7%; in assay [12] it was 6%. The inhibition in assay [13] is 0%; in assay [14], 0%; in assay [15], 1%; in [16] it was 0%; in assay [17] it was 0%; in assay [18], 4%. The inhibition in assay [19] came to 0%; in assay [20], 9%.

On to `COC[C@@H]1CCCN1C(=O)[C@@H]1CCCN1c1cc(Nc2cccc(OC)c2)nc(N)n1`, for which the inhibition in assay [1] came to 0%; in assay [2], 4%; in assay [3] it was 8%; in [4] it was 0%; in assay [5], 7%; in assay [6], 9%. The inhibition turned out to be 0% in assay [7]; 17% in assay [8]; 0% in assay [9]; 0% in assay [10]; 9% in assay [11]; 1% in assay [12]. The inhibition in [13] was found to be 0%; in assay [14] it was 5%; in assay [15], 0%; in [16] it was 0%; in [17], 5%; in assay [18], 0%. The inhibition in [19] was found to be 3%; in assay [20] it was 13%.

As to `Cc1cccc(Nc2cc(Nc3cccc(C(=O)N(CC(C)O)CC(C)O)c3)ncn2)c1` (stereo not given), the inhibition in assay [1] turned out to be 26%; in [2], 26%; in assay [3], 20%; in assay [4] it was 75%; in assay [5], 3%; in assay [6], 14%. The inhibition was 0% in [7]; 23% in assay [8]; 1% in assay [9]; 0% in assay [10]; 11% in [11]; 3% in assay [12]. Moreover, the inhibition in assay [13] was 7%; in assay [14], 0%; in assay [15], 2%; in assay [16], 0%; in [17], 0%; in assay [18], 2%. For the same molecule, the inhibition in assay [19] amounted to 0%; in assay [20], 49%.

In the case of `O=C(NCc1ccncc1)c1cccc(Nc2cc(Nc3cccc(Br)c3)ncn2)c1`, the inhibition was determined as 32% in assay [1]; 30% in assay [2]; 17% in [3]; 31% in assay [4]; 15% in [5]; 16% in [6]. In addition, the inhibition in assay [7] was 0%; in assay [8], 10%; in [9] it was 0%; in [10], 0%; in [11] it was 8%; in [12] it was 4%. In addition, the inhibition in assay [13] came to 28%; in assay [14], 5%; in assay [15], 0%; in assay [16] it was 0%; in assay [17], 1%; in [18], 13%. Moreover, the inhibition was determined as 0% in assay [19] and 29% in [20].

As for `COc1cccc(Nc2cc(Nc3cccc(C(=O)N(C)CCc4ccccn4)c3)nc(N)n2)c1`, the inhibition in assay [1] is 0%; in assay [2], 6%; in assay [3] it was 7%; in assay [4] it was 8%; in assay [5], 1%; in assay [6] it was 8%. Further, the inhibition in assay [7] worked out at 6%; in [8], 21%; in assay [9], 4%; in assay [10] it was 0%; in [11], 9%; in assay [12], 9%. Besides, the inhibition in assay [13] came out at 19%; in assay [14] it was 0%; in [15] it was 1%; in assay [16], 0%; in assay [17], 0%; in assay [18], 2%. Moreover, the results for the inhibition in assay [19] and in assay [20] were 3% and 9%, respectively.

Take `Nc1nc(N2CCOCC2)cc(N2CCC(C(=O)NCCc3ccc(O)cc3)CC2)n1`: the inhibition amounted to 0% in assay [1]; 2% in [2]; 6% in assay [3]; 6% in assay [4]; 5% in assay [5]; 6% in assay [6]. For the same molecule, the inhibition stood at 0% in assay [7]; 0% in [8]; 0% in assay [9]; 0% in assay [10]; 6% in assay [11]; 3% in assay [12]. The inhibition was found to be 4% in assay [13]; 0% in [14]; 2% in assay [15]; 11% in assay [16]; 0% in assay [17]; 0% in assay [18]. For the same molecule, the inhibition stood at 0% in assay [19] and 5% in [20].

For `Cc1cccc(Oc2ccnc(N3CCC[C@H]3C(=O)NCc3cccnc3)n2)c1`, the inhibition turned out to be 0% in assay [1]; 0% in assay [2]; 5% in assay [3]; 7% in assay [4]; 8% in assay [5]; 16% in assay [6]. In addition, the inhibition in assay [7] is 0%; in [8] it was 0%; in assay [9] it was 4%; in assay [10], 0%; in assay [11] it was 4%; in [12], 0%. The inhibition in assay [13] was found to be 6%; in assay [14] it was 0%; in [15], 0%; in [16] it was 0%; in [17], 0%; in [18] it was 0%. In addition, the inhibition in [19] came out at 0%; in assay [20] it was 6%.

As for `O=C(COc1ccccc1)N1CCN(c2nccc(Nc3ccc4ncsc4c3)n2)CC1`, the inhibition in assay [1] worked out at 22%; in [2], 13%; in assay [3], 18%; in assay [4] it was 8%; in [5], 8%; in [6], 15%. Also, the inhibition worked out at 0% in assay [7]; 54% in [8]; 6% in assay [9]; 2% in assay [10]; 9% in assay [11]; 4% in assay [12]. In addition, the inhibition is 34% in [13]; 0% in [14]; 1% in [15]; 0% in [16]; 0% in [17]; 7% in assay [18]. The inhibition in [19] is 5%; in assay [20], 12%.
